Data set [1] concerns the target human delta-opioid receptor (δOR) (Homo sapiens, UniProt P41143). Particulars: saturation binding to δOR in CHO/MC4R/δOR cells.
The next data set deals with Hek293/MC4R/CCK2R cells. The data set is described as follows: Cell fluorescence imaging of Cy5 labeled ligand binding and internalization. The data set is classed as cell-based, human. Put shortly: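 Live stable Hek293/MC4R/CCK2R cells on coverslips were held in a 37°C stage chamber. Cells were incubated with 0.8 nM Cy5-tagged heterobivalent ligand (15 sec, or 3 min in the legend) and rinsed with ligand-free medium. Images were taken immediately and 7 min later by CCD camera, with Cy5 excitation at 640 nm (20 nm bandpass) and emission at 690 nm (30 nm filter).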

The test system of data set [2] is Hek293 cells expressing MC4R and/or CCK2R. The data set is described as follows: Cytotoxicity, celltiter-Glo luminescent cell viability assay. The data set is classed as cell-based, human. Particulars: 1 μM, dual receptor expressing (target) cells, 24 and 48 h.

“Also recorded” adds a separate entry of the source. Positions of bridges follow the written chain, without caps; N, C: chain ends. Non-standard residues stand in square brackets, D forms with d. Residues, ends and D or L forms follow the SMILES beside them. *: point of attachment. DTPA = O=C(O)CN(CCN(CC(=O)O)CC(=O)O)CCN(CC(=O)O)CC(=O)*; dPen = CC(C)(S)[C@@H](N)C(=O)O

Sequence of human delta-opioid receptor (δOR) (P41143 whole entry): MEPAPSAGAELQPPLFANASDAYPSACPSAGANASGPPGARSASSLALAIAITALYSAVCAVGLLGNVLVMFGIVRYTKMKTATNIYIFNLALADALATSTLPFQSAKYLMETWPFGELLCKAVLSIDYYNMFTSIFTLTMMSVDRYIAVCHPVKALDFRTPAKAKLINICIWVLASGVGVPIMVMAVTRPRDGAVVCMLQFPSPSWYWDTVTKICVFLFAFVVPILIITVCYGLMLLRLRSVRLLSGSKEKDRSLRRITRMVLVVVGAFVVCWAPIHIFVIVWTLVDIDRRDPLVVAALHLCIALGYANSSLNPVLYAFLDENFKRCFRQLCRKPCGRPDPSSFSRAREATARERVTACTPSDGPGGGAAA

For the compound `CC1(C)SSC[C@@H](C(=O)N[C@@H](Cc2ccccc2)C(=O)N[C@@H](CCCCNC(=O)CN(CCN(CCN(CC(=O)O)CC(=O)O)CC(=O)O)CC(=O)O)C(N)=O)NC(=O)[C@H](Cc2ccccc2)NC(=O)CNC(=O)[C@@H]1NC(=O)[C@@H](N)Cc1ccc(O)cc1` [Eu-DPLCE, H-Tyr-c[DPen-Gly-Phe-Cys]-Phe-Lys(Eu-(DTPA))-NH2] (H-Y[dPen]GFCFK(DTPA)-NH2; disulfide 2-5), the Bmax in data set [1] is reported as 24,000 ± 2,000 AFU.
On to “Ac-MSH7-PEGO-[Pro-Gly]3-Lys(Cy5)-PEGO-CCK6-NH2”, for which the “internalization of receptor/ligand complex” value in the data set with Hek293/MC4R/CCK2R cells (by 10 minutes, no significant loss of ligand on adding CCK ligand 50 μM) is listed as “substantially internalized”. In the data set on Hek293/MC4R/CCK2R cells (immediately following incubation, 15 sec with 0.8 nM), the “binding to the cell surface (Cy5 fluorescence)” value is recorded as “significant binding to the cell surface”.
For the compound cholecystokinin-8 [CCK], in data set [2], the cell viability entry was “reduced viability; also recorded: toxicity”.
